As usually defined, the IC50 is the concentration at which inhibition is half-maximal.

This is an account of results in ChEMBL document CHEMBL1141208, “Synthesis and biological evaluation of methoxylated analogs of the newer generation taxoids IDN5109 and IDN5390” (Bioorg Med Chem Lett, 2005).

One test deals with MCF7-DOX. In words: Cytotoxic potency in doxorubicin resistant MCF7 cell line after 72 hr exposure by SRB test. The test is classed as functional, cell-based. As to conditions: Homo sapiens. The procedure, abridged: (§1)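 Monolayers grown in RPMI-1640 with 5% FCS, 5% NuSerum IV, 20 mM Hepes, 2 mM L-glutamine, 37 °C, 5% CO2. 800–1500 cells/well attached 15–18 h, then given 10 concentrations over a 5-log range (DMSO stock diluted in RPMI/10 mM Hepes) for 72 h. Cells TCA-fixed, sulforhodamine B stained, OD 570 nm. IC50 from Sigmoid-Emax nonlinear regression; means of ≥3 independent experiments ± SE.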

Test [1] is described as follows: Resistance index (IC50 of MCF7 resistant cell line/IC50 of MCF7 sensitive cell line). The test is classed as functional, Homo sapiens.
A further test concerns MCF7. In words: Cytotoxic potency in MCF7 human mammary carcinoma cell line after 72 hr exposure by SRB test. Type of test: functional, cell-based. The conditions noted are these: MCF7, 72 h. The procedure, abridged:
as §1
Background: The SRB assay estimates cell density from bound dye.

SMILES strings stand for the structures.

In the case of `CC(=O)O[C@@]1([C@@H]2/C(C)=C(/O)C(=O)C3=C(C)[C@@H](OC(=O)[C@H](O)[C@H](CC(C)C)NC(=O)OC(C)(C)C)C[C@@](O)([C@H]2OC(=O)c2ccccc2)C3(C)C)CO[C@@H]1CCO`, the values for the IC50 with MCF7-DOX and in the test on MCF7 were 1040 nM and 11.2 nM, respectively. Besides, the “Ratio IC50” value in test [1] turned out to be 93.
Taken in the same sequence, the figures for `COc1cccc(C(=O)O[C@H]2[C@H]([C@]3(OC(C)=O)CO[C@@H]3CCO)/C(C)=C(/O)C(=O)C3=C(C)[C@@H](OC(=O)[C@H](O)[C@H](CC(C)C)NC(=O)OC(C)(C)C)[C@@H]4OC(=O)O[C@]42C3(C)C)c1` were 120 nM, 0.5 nM and 240.
Consider `COc1cccc(C(=O)O[C@H]2[C@@H]3[C@]4(OC(C)=O)CO[C@@H]4C[C@H](O)[C@@]3(C)C(=O)[C@H](OC(C)=O)C3=C(C)[C@@H](OC(=O)[C@H](O)[C@H](CC(C)C)NC(=O)OC(C)(C)C)[C@@H]4OC(=O)O[C@]42C3(C)C)c1`, for which the figures for the IC50 with MCF7-DOX and with MCF7 were 4 nM and 0.24 nM, respectively. For the same molecule, the “Ratio IC50” value in test [1] is on record as 17.
On to `CC(=O)O[C@H]1C(=O)[C@@]2(C)[C@H]([C@H](OC(=O)c3ccccc3)[C@]34OC(=O)O[C@H]3[C@H](OC(=O)[C@H](O)[C@H](CC(C)C)NC(=O)OC(C)(C)C)C(C)=C1C4(C)C)[C@]1(OC(C)=O)CO[C@@H]1C[C@@H]2O` [ORTATAXEL], for which the IC50 with MCF7-DOX came out at 32 nM; in the test on MCF7, 1.6 nM. In addition, in test [1], the “Ratio IC50” value was determined as 20.
Taken in the same sequence, the figures for `CC(=O)O[C@H]1C(=O)[C@@]2(C)[C@H]([C@H](OC(=O)c3ccccc3)[C@]3(O)C[C@H](OC(=O)[C@H](O)[C@@H](NC(=O)c4ccccc4)c4ccccc4)C(C)=C1C3(C)C)[C@]1(OC(C)=O)CO[C@@H]1C[C@@H]2O` [PACLITAXEL] were 585 nM, 0.6 nM and 975.
